# Data published in ChEMBL document CHEMBL3046679, “Design, synthesis, and biological activities of arylmethylamine substituted chlorotriazine and methylthiotriazine compounds” (J Agric Food Chem, 2011).
# The source made the active and inactive calls. No cut-off for these calls is given here.
# Columns and labels:
# [1] = system: Puccinia triticina; assay: Fungicidal activity against Puccinia triticina assessed as inhibition of disease development in compound treated leaf pieces at 200 ppm relative to untreated control (wheat-preventative); assay type: functional
# Outline: (§1)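 Preventative leaf-piece test on host tissue (tomato, vine, wheat or barley). Formulated compound applied at 200, 60 and 20 ppm before spore inoculation. Disease scored 3–9 days after inoculation, depending on the pathogen, as percent inhibition of disease development versus untreated controls. Values are the mean across replicates.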
# [2] = system: Phytophthora infestans; assay: Fungicidal activity against Phytophthora infestans assessed as inhibition of disease development in compound treated leaf pieces at 200 ppm relative to untreated control (tomato-preventative); assay type: functional; outline: as §1
# [3] = system: Phytophthora infestans; assay: Fungicidal activity against Phytophthora infestans assessed as inhibition of mycelia growth at 200 ppm; assay type: functional, organism-based
# [4] = system: Botrytis cinerea; assay: Fungicidal activity against Botryotinia fuckeliana assessed as inhibition of mycelia growth at 2 ppm; assay type: functional, organism-based
# Outline: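 Mycelial growth test in 96-well plates: compound incorporated into artificial growth medium at 2 ppm, two replicates per rate. Each well scored 99 for complete, 55 for partial or 0 for no inhibition. Values are the mean across replicates; azoxystrobin and prochloraz used as positive controls.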
# [5] = system: Lolium perenne; assay: Herbicidal activity against Lolium perenne (perennial ryegrass) assessed as growth inhibition at 1 kg/ha postemergence treatment by glasshouse test; assay type: functional; settings: post-emergence, read-out: GI
# Outline: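 Glasshouse screen with pre- or postemergence application at 1.0 kg/ha. Result given as percent inhibition of plant growth; norflurazon and glyphosate used as controls.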
# [6] = system: Poa annua; assay: Herbicidal activity against Poa annua assessed as growth inhibition at 32 ppm by 96-well plate test; assay type: functional; settings: read-out: GI
# Outline: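 96-well plate herbicide screen: Arabidopsis thaliana at 10 ppm and Poa annua at 32 ppm, two replicates. Plates incubated seven days in a controlled-environment cabinet. Each replicate scored 0 (no visible effect) or 99 (herbicidal effect); values are the mean of the two. Atrazine used as reference.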
# [7] = system: Pyrenophora teres; assay: Fungicidal activity against Pyrenophora teres assessed as inhibition of disease development in compound treated leaf pieces at 20 ppm relative to untreated control (barley-preventative); assay type: functional; outline: as §1
# [8] = system: Parastagonospora nodorum; assay: Fungicidal activity against Phaeosphaeria nodorum assessed as inhibition of disease development in compound treated leaf pieces at 20 ppm relative to untreated control (wheat preventative); assay type: functional; outline: as §1
# [9] = system: Plasmopara viticola; assay: Fungicidal activity against Plasmopara viticola assessed as inhibition of disease development in compound treated leaf pieces at 20 ppm relative to untreated control (grapevine-preventative); assay type: functional; outline: as §1
# [10] = system: Pyrenophora teres; assay: Fungicidal activity against Pyrenophora teres assessed as inhibition of disease development in compound treated leaf pieces at 60 ppm relative to untreated control (barley-preventative); assay type: functional; outline: as §1
# [11] = system: Pyrenophora teres; assay: Fungicidal activity against Pyrenophora teres assessed as inhibition of disease development in compound treated leaf pieces at 200 ppm relative to untreated control (barley-preventative); assay type: functional; outline: as §1
# [12] = system: Parastagonospora nodorum; assay: Fungicidal activity against Phaeosphaeria nodorum assessed as inhibition of disease development in compound treated leaf pieces at 200 ppm relative to untreated control (wheat preventative); assay type: functional
# Outline: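 Wheat leaf pieces treated with formulated compound (200, 60 and 20 ppm) before inoculation with pathogen spores. Disease development assessed 3–9 days after inoculation, depending on the assay. Scored as percent inhibition relative to untreated controls; value is the mean across replicates.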
smiles,measurement,setting,value
CC(C)Nc1nc(Cl)nc(NCc2ccc(F)cc2)n1,inhibition at 200 ppm,[1],100%
same,inhibition at 200 ppm,[2],0%
same,inhibition,[3],inactive
same,inhibition,[4],Active
same,inhibition of growth at 1000 g/ha,[5],50%
same,inhibition of growth at 32 ppm,[6],0%
same,inhibition at 20 ppm,[7],0%
same,inhibition at 20 ppm,[8],0%
same,inhibition at 20 ppm,[9],0%
same,inhibition at 60 ppm,[10],0%
same,inhibition at 200 ppm,[11],0%
same,inhibition at 200 ppm,[12],70%
